# The list is not random: actives were taken first. Their share in the collection is about 5.9%.
# Pf Dd2 inh: P. falciparum Dd2 growth inhibition. SYBR Green, 72 h; hits give low values. activity change, % at 10 µM. 2.3% of 94,000 active; in the data active means activity change below about -80%
# T cruzi growth: blocks T. cruzi growth in NIH3T3 culture. 5.9% of 77,000 active. T. cruzi beta-gal in NIH3T3, GalScreen luminescence, 90 h. AID 624255. inhibition, % at 8.34 µM;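 active means mean inhibition above about 93%, with at least 55% of replicates each passing it, limit read from the data, passing the limit was not always enough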
# IDH1 mut inh: IDH1 R132H (human) inhibition | O75874 | 0.18% of 70,000 active | IDH1 R132H reductase, diaphorase/resazurin fluorescence, 60 min | inhibition, % at 10 µM | AID 624101; in the data active means inhibition above about 34%;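 further: 0% = DMSO and 100% = no enzyme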
# GASC1 inh: KDM4C (human) demethylase inhibition. Q9H3R0. GST-KDM4C 2-372, H3K9me3 peptide, LANCE TR-FRET. inhibition, % at 12.5 µM. 0.15% of 96,000 active;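 active means mean replicate inhibition above about 25%, with at least 55% of replicates also reaching it, limit read from the data, passing the limit was not always enough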
# Target sequence (Q9H3R0 2-372 limits assumed): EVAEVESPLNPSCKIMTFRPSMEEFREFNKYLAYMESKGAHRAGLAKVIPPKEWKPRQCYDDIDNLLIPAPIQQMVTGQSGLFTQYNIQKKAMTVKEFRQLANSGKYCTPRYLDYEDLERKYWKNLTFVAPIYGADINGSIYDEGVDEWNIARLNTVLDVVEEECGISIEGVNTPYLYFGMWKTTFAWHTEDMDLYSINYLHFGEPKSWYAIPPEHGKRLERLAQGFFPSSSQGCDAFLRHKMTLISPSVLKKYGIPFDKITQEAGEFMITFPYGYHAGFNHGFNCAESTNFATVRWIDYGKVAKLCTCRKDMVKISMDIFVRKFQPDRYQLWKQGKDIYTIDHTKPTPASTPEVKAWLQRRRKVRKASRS
#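 Test system: N-terminal GST-fused human GASC-1 (KDM4C) fragment, residues 2-372; quantity: GASC-1 enzyme at 10 nM final in reaction; dosing: single dose; schedule: 30 min demethylation and 1 h detection at room temperature; signal: LANCE TR-FRET, excitation 340 nm, emissions 618 and 671 nm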
# * hit, by the source's call; ? = inconclusive; · = no result shown; ! = a repeat was not active.
SMILES,Pf Dd2 inh,T cruzi growth,IDH1 mut inh,GASC1 inh
COc1ccc(C#Cc2ccc([C@H]3[C@@H](CO)N4CCCCN(C(=O)Nc5ccc(F)cc5)C[C@H]34)cc2)cc1,-66.4,87.6,·,-2.7
C[C@H]1CN([C@@H](C)CO)C(=O)c2c(c3ccccc3n2C)-c2ccccc2CO[C@@H]1CN(C)Cc1ccc(F)cc1,-82.6*,·,·,-2.6
Cc1ccccc1-n1ccc(=O)[nH]c1=O,·,·,0.5,·
O=c1c2c(nc3nc(NCc4cccc([N+](=O)[O-])c4)[nH]n13)CCC2,·,·,0.2,·
C[C@H](CO)N1C[C@H](C)[C@@H](CN(C)Cc2ccccn2)Oc2ncc(C#CCC3CCCC3)cc2C1=O,-27.6,88.9,-1.4,·
C[C@H](CO)N1C[C@H](C)[C@@H](CN(C)C(=O)c2cccnc2)Oc2cc(C#CC3CC3)ccc2S1(=O)=O,-25.4,21.4,41.9*,16.4
C/C=C/c1ccc2c(c1)O[C@@H](CN(C)CCC)[C@@H](C)CN([C@H](C)CO)S2(=O)=O,-10.8,-25.4,52.8*,37.9*
COc1ccc2c3c(n(C)c2c1)[C@H](CO)N(CC1CC1)CC31CCN(C(=O)Nc2ccccc2)CC1,-64.9,·,·,-0.8
C[C@@H]1CN([C@H](C)CO)C(=O)c2cc(NC(=O)Nc3ccc(F)cc3)ccc2O[C@@H](C)CCCCO[C@@H]1CN(C)C(=O)NC1CCCCC1,-72.1,54.8,0.1,4.5
COc1ccc(CN(C)C[C@H]2OCCCC[C@H](C)Oc3ccc(NC(=O)Nc4ccc(F)cc4)cc3C(=O)N([C@H](C)CO)C[C@H]2C)cc1,-81.2*,69.3,1.6,-2.5
N#C[C@H]1[C@H](c2ccccc2-c2ccccc2F)[C@H](CO)N1C(=O)C1CCOCC1,-73.1,·,·,2.6
COc1ccc(CCN2C(=O)C(NC(=O)C(C)(C)C)(C(F)(F)F)C3=C2CC(C)(C)CC3=O)cc1OC (stereo not given),·,·,-0.1,·
CCCNC(=O)C[C@@H]1C[C@H]2c3cc(NC(=O)CC4CC4)ccc3O[C@H]2[C@H](CO)O1,-0.8,-50.5,?,41.1*
CCC(=O)Nc1ccc2c(c1)OC[C@H](C)N(CC1CCOCC1)C[C@H](C)[C@H](OC)CN(C)C2=O,-4.2,18.9,2.4,44.1*
Cc1ccc(S(=O)(=O)N(C)C[C@H]2OCCCC[C@H](C)Oc3ccc(NC(=O)C4CCCCC4)cc3C(=O)N([C@H](C)CO)C[C@H]2C)cc1,-84.5*,49.2,0.1,-1.5
C[C@H]1CN([C@@H](C)CO)S(=O)(=O)c2ccc(C3=CCCC3)cc2O[C@H]1CN(C)Cc1cncnc1,-46.0,6.6,1.0,0.0
C[C@@H]1CN([C@H](C)CO)S(=O)(=O)c2ccc(C#CCN(C)C)cc2O[C@H]1CN(C)C(=O)c1ccccc1F,-43.1,93.1,-0.2,1.2
CCCN(C)C[C@@H]1OCCCC[C@@H](C)Oc2ccc(NC(=O)Nc3cccc4ccccc34)cc2C(=O)N([C@H](C)CO)C[C@@H]1C,?,70.9,-1.2,-0.9
COc1ccc(CN(C)C[C@@H]2Oc3c(NC(=O)CCCCCC(=O)Nc4ccccc4N)cccc3C(=O)N([C@H](C)CO)C[C@H]2C)cc1,-89.9*,·,·,0.3
O=C(O)CN(c1ccc([N+](=O)[O-])cc1)S(=O)(=O)c1ccccc1,·,·,0.0,·
C[C@@H]1CCCCO[C@H](CN(C)S(=O)(=O)c2ccc(Cl)cc2)[C@@H](C)CN([C@H](C)CO)C(=O)c2cc(NC(=O)NC3CCCCC3)ccc2O1,·,26.6,3.7,0.4
C[C@@H]1CN([C@@H](C)CO)S(=O)(=O)c2ccc(/C=C/c3ccccc3)cc2O[C@@H]1CN(C)C,-35.4,35.9,0.0,-1.2
COCC(=O)N1CCCCN2[C@H](C1)[C@@H](c1ccc(-c3ccc(C)cc3)cc1)[C@@H]2CO,8.0,-8.6,·,0.3
COC(=O)c1sc2ncn(CC(=O)Nc3cccc(Cl)c3C)c(=O)c2c1C,·,·,-0.1,·
C[C@H](CO)N1C[C@H](C)[C@H](CN(C)C(=O)C2CCCCC2)OCCCC[C@H](C)Oc2ccc(NC(=O)Nc3ccccc3)cc2C1=O,-1.5,90.9,·,·
SMILES,Pf Dd2 inh,T cruzi growth,IDH1 mut inh,GASC1 inh
O=C(c1ccc2c(c1)OCO2)N1C[C@@H]2N[C@H](C1)C2c1ccc(/C=C/c2ccccc2)cc1 (stereo not given in full),-89.5*!,·,·,-0.1
C[C@@H]1CN([C@H](C)CO)C(=O)c2cc(NC(=O)Nc3ccc(F)cc3)ccc2O[C@@H](C)CCCCO[C@H]1CN(C)Cc1ccc(C(F)(F)F)cc1,-82.2*,93.8,·,-2.1
C[C@@H]1CN([C@@H](C)CO)C(=O)c2cccc(NC(=O)CCCCCC(=O)Nc3ccccc3N)c2O[C@@H]1CN(C)Cc1ccc(Cl)c(Cl)c1,-92.6*,91.5,·,-2.0
C[C@@H]1CN([C@@H](C)CO)C(=O)c2c(c3ccccc3n2C)-c2ccccc2CO[C@@H]1CN(C)Cc1cccc(F)c1,-86.4*,·,·,-2.4
C[C@@H]1CN([C@@H](C)CO)C(=O)Cc2cc(NC(=O)CCN3CCOCC3)ccc2O[C@H]1CN(C)C(=O)Nc1ccccc1,36.6,6.4,-0.6,-2.8
COc1ccc2c3c(n(C)c2c1)[C@@H](CO)N(CC1CCOCC1)CC31CCN(C(=O)Nc2ccccc2)CC1,-83.4*,·,·,-0.4
CC1=CCC(C(C)(C)O[C@@H]2O[C@H](C)[C@@H](O)[C@H](O)[C@H]2O)CC1 (stereo not given in full),·,·,0.2,·
O=C(Nc1ccccc1F)N1CCCCN2[C@@H](CO)[C@@H](c3ccc(-c4cccnc4)cc3)[C@@H]2C1,-23.5,77.8,·,0.0
COc1cccc(CN2CCC3(CC2)CN(C(=O)C2CC2)[C@H](CO)c2c3c3ccc(OC)cc3n2C)c1,-84.9*,·,·,-1.1
Cc1nc(-c2ccccc2)sc1C(=O)C1C(=O)C(=O)N(CCN2CCOCC2)C1c1ccccc1F (stereo not given),·,·,0.3,·
C[C@@H]1CCCCO[C@H](CN(C)S(=O)(=O)c2ccc(Cl)cc2)[C@@H](C)CN([C@@H](C)CO)C(=O)c2cc(NC(=O)c3ccccc3)ccc2O1,-82.6*,103.4,-0.3,-1.5
COc1ccc(C(Nc2cccc(C)n2)c2ccc3ccc(C)nc3c2O)c(OC)c1OC (stereo not given),·,·,-0.4,·
C[C@@H]1CN([C@@H](C)CO)C(=O)c2cccc(NC(=O)c3nc4ccccc4s3)c2O[C@H]1CN(C)C(=O)Nc1ccc(C(F)(F)F)cc1,-89.7*,88.4,1.4,-0.6
COc1ccc(S(=O)(=O)N(C)C[C@H]2OCCCC[C@H](C)Oc3ccc(NC(=O)NC4CCCCC4)cc3C(=O)N([C@@H](C)CO)C[C@H]2C)cc1,-81.4*,67.1,0.1,-0.8
COCC(=O)N1CC[C@H]2[C@H](CO)Nc3ccc(-c4ccc(C#N)cc4)cc3[C@H]21,-22.0,73.8,·,-3.7
Cc1cc2nn(-c3cccc4ccccc34)nc2cc1NC(=O)COc1ccc([N+](=O)[O-])cc1,·,·,0.1,·
C[C@H]1CN([C@@H](C)CO)C(=O)c2cccc(NC(=O)C3CCOCC3)c2O[C@H]1CN(C)C(=O)Nc1cccc2ccccc12,-18.5,6.4,-0.5,4.4
CN(CC(=O)Nc1ccc(Oc2ccccc2)cc1)S(=O)(=O)c1ccccc1,·,·,-0.4,·
C[C@@H]1CCCCO[C@H](CN(C)C(=O)C2CCCCC2)[C@@H](C)CN([C@@H](C)CO)C(=O)c2cc(NC(=O)Nc3ccc(F)cc3)ccc2O1,-90.4*,85.6,-0.4,-0.2
O=C(C[C@H]1CC[C@@H]2[C@H](COC[C@@H](O)CN2Cc2ccc3c(c2)OCO3)O1)Nc1ccc(-c2ccccc2)cc1,-32.3,89.1,·,2.1
COc1ccc(-c2ccccc2[C@H]2[C@@H](C#N)N(C(=O)C3CCCCC3)[C@H]2CO)cc1,-92.7*,·,·,-0.5
COc1ccc(NC(=O)Nc2ccc3c(c2)C(=O)N([C@H](C)CO)C[C@@H](C)[C@H](CN(C)Cc2ccc(C(F)(F)F)cc2)OCCCC[C@H](C)O3)cc1,-87.0*,58.9,-2.6,0.4
Cc1ccc(S(=O)(=O)N(C)C[C@H]2OCCCC[C@H](C)Oc3ccc(NC(=O)Nc4ccc5c(c4)OCO5)cc3C(=O)N([C@@H](C)CO)C[C@H]2C)cc1,-82.0*,75.6,-0.5,0.4
O=C(Cn1cnc2ccccc2c1=O)Nc1ccc(F)cc1F,·,·,0.5,·
CCOC(=O)CSc1nc2ccc(I)cc2c(=O)n1-c1ccccc1OC,·,·,0.0,·

# Screening data as filed in PubChem.
